# From ChEMBL document CHEMBL2146380, “Uncoupling and antioxidant effects of ursolic acid in isolated rat heart mitochondria” (J Nat Prod, 2011)
# The source made the active and inactive calls. No cut-off for these calls is given here.
# Columns and labels:
# Type in all cases: functional
# Rattus norvegicus [1] = organism: Rattus norvegicus; test: Effect on basal respiration rate in Wistar rat heart mitochondrial respiratory chain using pyruvate and malate as substrate at 0.4 to 1.2 ng/mL; details: Mitochondria
# Summary of the method: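 Clark-type electrode oxygen uptake at 37 C, pH 7.1 imidazole/taurine/MES medium with 3 mM KH2PO4, 0.1 μM free Ca2+. Substrates 6 mM pyruvate + 6 mM malate; compound at 0.4, 0.8, 1.2 ng/mL; State 2 (V0) rate registered, nmol O/min/mg protein.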
# [2] = (§1) Effect on mitochondrial respiratory chain in Wistar rat heart mitochondria assessed as increase in state 2 respiratory rate using pyruvate and malate as substrate
# Summary of the method: (§2)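 Isolated male Wistar rat heart mitochondria at 0.5 mg protein/mL. O2 uptake was recorded by Clark electrode at 37 C in pH 7.1 imidazole/taurine/MES medium (3 mM KH2PO4, 0.1 μM free Ca2+). Substrates were 6 mM pyruvate + 6 mM malate, 12 mM succinate + 2 mM amytal, or 9 μM palmitoyl-L-carnitine + 0.24 mM malate. Sequence: State 2 (V0), then 1 mM ADP (State 3), then 32 μM cytochrome c. RCI = VADP/V0. Rates in nmol O/min/mg; n = 3–4.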
# Rattus norvegicus [3] = organism: Rattus norvegicus; test: as §1; summary of the method: as §2
# Rattus norvegicus [4] = organism: Rattus norvegicus; test: Effect on mitochondrial respiratory chain in Wistar rat heart mitochondria assessed as state 2 respiratory rate per mg protein using succinate and amytal sodium as substrate at 1.6 ng/mL; summary of the method: as §2
# Rattus norvegicus [5] = organism: Rattus norvegicus; test: Effect on mitochondrial respiratory chain in Wistar rat heart mitochondria assessed as state 2 respiratory rate per mg protein using succinate and amytal sodium as substrate at 5 ng/mL; summary of the method: as §2
# Rattus norvegicus [6] = organism: Rattus norvegicus; test: Effect on mitochondrial respiratory chain in Wistar rat heart mitochondria assessed as state 2 respiratory rate using palmitoyl-L-carnitine and malate as substrate at 1.6 ng/mL; summary of the method: as §2
# Rattus norvegicus [7] = organism: Rattus norvegicus; test: Effect on mitochondrial respiratory chain in Wistar rat heart mitochondria assessed as state 3 respiratory rate using pyruvate and malate as substrate at 5 ng/mL; summary of the method: as §2
# Rattus norvegicus [8] = organism: Rattus norvegicus; test: Effect on mitochondrial respiratory chain in Wistar rat heart mitochondria assessed as state 3 respiratory rate using succinate and amytal sodium as substrate at 5 ng/mL; summary of the method: as §2
# Rattus norvegicus [9] = organism: Rattus norvegicus; test: Effect on mitochondrial respiratory chain in Wistar rat heart mitochondria assessed as increase in state 2 respiration rate using pyruvate and malate as substrate at 50 to 200 ng/mL; summary of the method: as §2
# Rattus norvegicus [10] = organism: Rattus norvegicus; test: Effect on mitochondrial respiratory chain in Wistar rat heart mitochondria assessed as increase in state 3 respiration rate using pyruvate and malate as substrate in presence ADP at 50 to 200 ng/mL; summary of the method: as §2
# Rattus norvegicus [11] = organism: Rattus norvegicus; test: Effect on mitochondrial respiratory chain in Wistar rat heart mitochondria assessed as decrease in respiratory control index at 50 to 200 ng/mL; set-up: scale not given: the % may be the effect or the level left; summary of the method: as §2
# Rattus norvegicus [12] = organism: Rattus norvegicus; test: Antioxidant activity in Wistar rat heart mitochondria assessed as reduction in H2O2 production at 5 ng/mL by Amplex red based fluorimetric analysis; set-up: scale not given: the % may be the effect or the level left
# Summary of the method: (§3)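 Male Wistar rat heart mitochondria (0.25 mg/mL) incubated 7 min at 37 C in respiration medium with 6 mM each pyruvate and malate plus 16 ng/mL antimycin A. CCCP (1 μM) was the uncoupler reference. Then 5 μM Amplex Red and 2 U/mL horseradish peroxidase were added; fluorescence at ex 544/em 590 nm, calibrated with known H2O2; n = 3.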
# Rattus norvegicus [13] = organism: Rattus norvegicus; test: Antioxidant activity in Wistar rat heart mitochondria assessed as reduction in H2O2 production at 1.6 ng/mL by Amplex red based fluorimetric analysis; set-up: scale not given: the % may be the effect or the level left; summary of the method: as §3
# Rattus norvegicus [14] = organism: Rattus norvegicus; test: Effect on mitochondrial respiratory chain in rat heart mitochondria assessed as stimulation of state 2 respiration rate 12.6 ng/mL
# Rattus norvegicus [15] = organism: Rattus norvegicus; test: Effect on mitochondrial respiratory chain in rat heart mitochondria assessed as stimulation of state 2 respiration rate 4.9 ng/mL
# Rattus norvegicus [16] = organism: Rattus norvegicus; test: Effect on mitochondrial respiratory chain in rat heart mitochondria assessed as stimulation of state 2 respiration rate 449 ng/mL
# Rattus norvegicus [17] = organism: Rattus norvegicus; test: Effect on mitochondrial respiratory chain in rat heart mitochondria assessed as stimulation of state 2 respiration rate 293 ng/mL
# Rattus norvegicus [18] = organism: Rattus norvegicus; test: Effect on mitochondrial respiratory chain in rat heart mitochondria assessed as stimulation of state 2 respiration rate 7 ng/mL
# Rattus norvegicus [19] = organism: Rattus norvegicus; test: Effect on mitochondrial respiratory chain in rat heart mitochondria assessed as stimulation of state 2 respiration rate 26 ng/mL
# Rattus norvegicus [20] = organism: Rattus norvegicus; test: Effect on mitochondrial respiratory chain in Wistar rat heart mitochondria assessed as increase in state 2 respiratory rate using palmitoyl-L-carnitine and malate as substrate at 5 ng/mL; summary of the method: as §2
# Rattus norvegicus [21] = organism: Rattus norvegicus; test: Effect on mitochondrial respiratory chain in Wistar rat heart mitochondria assessed as increase in complex-1 dependent state 2 respiratory rate per mg protein using pyruvate and malate as substrate at 1.6 ng/mL; summary of the method: as §2
# Rattus norvegicus [22] = organism: Rattus norvegicus; test: Effect on mitochondrial respiratory chain in Wistar rat heart mitochondria assessed as state 3 respiratory rate using palmitoyl-L-carnitine and malate as substrate at 5 ng/mL; summary of the method: as §2
# Rattus norvegicus [23] = organism: Rattus norvegicus; test: Effect on mitochondrial respiratory chain in Wistar rat heart mitochondria assessed as increase in state 2 respiratory rate using palmitoyl-L-carnitine and malate as substrate at 1.6 ng/mL; summary of the method: as §2
# Rattus norvegicus [24] = organism: Rattus norvegicus; test: Effect on mitochondrial respiratory chain in Wistar rat heart mitochondria assessed as increase in state 2 respiratory rate per mg protein using succinate and amytal sodium as substrate at 5 ng/mL; summary of the method: as §2
# Rattus norvegicus [25] = organism: Rattus norvegicus; test: Effect on mitochondrial respiratory chain in Wistar rat heart mitochondria assessed as increase in state 2 respiratory rate per mg protein using succinate and amytal sodium as substrate at 1.6 ng/mL; summary of the method: as §2
# Rattus norvegicus [26] = organism: Rattus norvegicus; test: Effect on mitochondrial respiratory chain in Wistar rat heart mitochondria assessed as increase in complex-1 dependent state 2 respiratory rate per mg protein using pyruvate and malate as substrate at 5 ng/mL; summary of the method: as §2
# Rattus norvegicus [27] = organism: Rattus norvegicus; test: Effect on mitochondrial respiratory chain in Wistar rat heart mitochondria assessed as state 2 respiratory rate using palmitoyl-L-carnitine and malate as substrate at 5 ng/mL; summary of the method: as §2
# Rattus norvegicus [28] = organism: Rattus norvegicus; test: Effect on mitochondrial respiratory chain in Wistar rat heart mitochondria assessed as respiratory rate per mg protein using pyruvate and malate as substrate (reference value: 52 +/- 7 nmol/min); summary of the method: as §2
# Rattus norvegicus [29] = organism: Rattus norvegicus; test: Effect on mitochondrial respiratory chain in Wistar rat heart mitochondria assessed as respiratory rate per mg protein using pyruvate and malate as substrate in presence of ADP (reference value: 389+/-40 nmol/min); summary of the method: as §2
# Rattus norvegicus [30] = organism: Rattus norvegicus; test: Effect on mitochondrial respiratory chain in Wistar rat heart mitochondria assessed as ratio of respiratory rate in presence of ADP and cytochrome C to respiratory rate in presence of ADP using pyruvate and malate as substrate (reference value: 1.6+/-0.2); summary of the method: as §2
# Rattus norvegicus [31] = organism: Rattus norvegicus; test: Effect on mitochondrial respiratory chain in Wistar rat heart mitochondria assessed as respiratory control index using pyruvate and malate as substrate (reference value: 8.0+/-1.2); summary of the method: as §2
# Rattus norvegicus [32] = organism: Rattus norvegicus; test: Effect on mitochondrial respiratory chain in Wistar rat heart mitochondria assessed as respiratory rate per mg protein using palmitoyl-L-carnitine and malate as substrate (reference value: 85+/-4 nmol/min); summary of the method: as §2
# Rattus norvegicus [33] = organism: Rattus norvegicus; test: Effect on mitochondrial respiratory chain in Wistar rat heart mitochondria assessed as respiratory rate per mg protein using succinate and amytal sodium as substrate (reference value: 238+/-39 nmol/min); summary of the method: as §2
# Rattus norvegicus [34] = organism: Rattus norvegicus; test: Effect on mitochondrial respiratory chain in Wistar rat heart mitochondria assessed as respiratory rate per mg protein using palmitoyl-L-carnitine and malate as substrate in presence of ADP (reference value: 436+/-54 nmol/min); summary of the method: as §2
# Rattus norvegicus [35] = organism: Rattus norvegicus; test: Effect on mitochondrial respiratory chain in Wistar rat heart mitochondria assessed as respiratory rate per mg protein using succinate and amytal sodium as substrate in presence of ADP (reference value: 606+/-108 nmol/min); summary of the method: as §2
# Rattus norvegicus [36] = organism: Rattus norvegicus; test: Effect on mitochondrial respiratory chain in Wistar rat heart mitochondria assessed as ratio of respiratory rate in presence of ADP and cytochrome c to respiratory rate in presence of ADP using succinate and amytal sodium as substrate (reference value: 1.8+/- 0.1); summary of the method: as §2
# Rattus norvegicus [37] = organism: Rattus norvegicus; test: Effect on mitochondrial respiratory chain in Wistar rat heart mitochondria assessed as respiratory control index using succinate and amytal sodium as substrate (reference value: 2.5+/- 0.1); summary of the method: as §2
# Rattus norvegicus [38] = organism: Rattus norvegicus; test: Effect on mitochondrial respiratory chain in Wistar rat heart mitochondria assessed as ratio of respiratory rate in presence of ADP and cytochrome c to respiratory rate in presence of ADP using palmitoyl-L-carnitine and malate as substrate (reference value: 1.3+/-0.1); summary of the method: as §2
# Rattus norvegicus [39] = organism: Rattus norvegicus; test: Effect on mitochondrial respiratory chain in Wistar rat heart mitochondria assessed as respiratory control index using palmitoyl-L-carnitine and malate as substrate (reference value: 5.2+/-0.4); summary of the method: as §2
# Rattus norvegicus [40] = organism: Rattus norvegicus; test: Effect on mitochondrial respiratory chain in Wistar rat heart mitochondria assessed as complex-1 dependent state 2 respiratory rate per mg protein using pyruvate and malate as substrate at 1.6 ng/mL; summary of the method: as §2
# Rattus norvegicus [41] = organism: Rattus norvegicus; test: Effect on mitochondrial respiratory chain in Wistar rat heart mitochondria assessed as complex-1 dependent state 2 respiratory rate per mg protein using pyruvate and malate as substrate at 5 ng/mL; summary of the method: as §2
structure (smiles),measurement,setting,value
C[C@H]1[C@H](C)CC[C@]2(C(=O)O)CC[C@]3(C)C(=CC[C@@H]4[C@@]5(C)CC[C@H](O)C(C)(C)[C@@H]5CC[C@]43C)[C@H]12 [URSOLIC ACID],Activity,Rattus norvegicus [1],inactive
same,EC50,[2],4.1 ng/mL
same,Activity,Rattus norvegicus [3],Dose-dependent effect
same,Activity,Rattus norvegicus [4],279 nmol/min
same,Activity,Rattus norvegicus [5],299 nmol/min
same,Activity,Rattus norvegicus [6],90 nmol/min
same,Activity,Rattus norvegicus [7],inactive
same,Activity,Rattus norvegicus [8],inactive
same,Activity,Rattus norvegicus [9],40%
same,Activity,Rattus norvegicus [10],inactive
same,Activity,Rattus norvegicus [11],45%
same,Activity,Rattus norvegicus [12],55.6%
same,Activity,Rattus norvegicus [13],49.5%
same,Activity,Rattus norvegicus [14],11%
same,Activity,Rattus norvegicus [15],11%
same,Activity,Rattus norvegicus [16],11%
same,Activity,Rattus norvegicus [17],11%
same,Activity,Rattus norvegicus [18],11%
same,Activity,Rattus norvegicus [19],70%
same,Activity,Rattus norvegicus [20],10%
same,Activity,Rattus norvegicus [21],15%
same,Activity,Rattus norvegicus [22],inactive
same,Activity,Rattus norvegicus [23],10%
same,Activity,Rattus norvegicus [24],26%
same,Activity,Rattus norvegicus [25],17%
same,Activity,Rattus norvegicus [26],28%
same,Activity,Rattus norvegicus [27],92 nmol/min
same,Activity,Rattus norvegicus [28],61 nmol/min
same,Activity,Rattus norvegicus [29],374 nmol/min
same,Ratio,Rattus norvegicus [30],1.5
same,Ratio,Rattus norvegicus [31],4.8
same,Activity,Rattus norvegicus [32],82 nmol/min
same,Activity,Rattus norvegicus [33],238 nmol/min
same,Activity,Rattus norvegicus [34],403 nmol/min
same,Activity,Rattus norvegicus [35],599 nmol/min
same,Ratio,Rattus norvegicus [36],1.5
same,Ratio,Rattus norvegicus [37],2
same,Ratio,Rattus norvegicus [38],1.2
same,Ratio,Rattus norvegicus [39],4.4
same,Activity,Rattus norvegicus [40],70 nmol/min
same,Activity,Rattus norvegicus [41],78 nmol/min
